Compound activity deposited in PubChem BioAssay by several laboratories.
Hits are enriched below; roughly 2.1% of the tested compounds scored in any of these assays.
UCH37 DUB inh: human UCH37 deubiquitinating enzyme inhibition | purified proteasome/UCH37, Ub-AMC cleavage fluorescence | inhibition, % (test concentration not listed) | Q9Y5K5 | 0.33% of 330,000 active;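 active = mean inhibition over replicate wells above about 20%, limit read from the data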
Target sequence (Q9Y5K5 whole entry, looked up): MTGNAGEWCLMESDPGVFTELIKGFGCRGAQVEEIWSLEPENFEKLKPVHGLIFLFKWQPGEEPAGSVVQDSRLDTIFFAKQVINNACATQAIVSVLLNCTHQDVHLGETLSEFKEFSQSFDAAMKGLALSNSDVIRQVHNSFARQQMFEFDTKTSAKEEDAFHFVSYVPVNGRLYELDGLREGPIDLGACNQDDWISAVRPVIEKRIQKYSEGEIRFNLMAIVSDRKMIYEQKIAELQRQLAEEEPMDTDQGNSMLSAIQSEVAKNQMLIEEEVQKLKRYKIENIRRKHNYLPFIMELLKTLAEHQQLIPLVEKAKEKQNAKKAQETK
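system = Proteasome-associated human UCH37 deubiquitinase | amount = 0.15 nM proteasome as dispensed | medium = pH 7.4 Tris-HCl (50 mM) with ovalbumin, ATP-MgCl2, DTT | incubation = 30 min preincubation with enzyme, 25 min cleavage at room temperature | detection = AMC fluorescence 355/460 nm | read-out basis = percent inhibition | controls = no-proteasome and no-compound wells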
H9c2 protect: protects H9c2 cardiomyocytes from peroxide injury; H2O2 injury protection, ATPLite, 2 h; protection from H2O2 cell death, % at 20 µM; 0.63% of 360,000 active;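 active = compounds giving at least 50% protection of heart cells from peroxide-induced death in the single-dose screen, raw or plate-pattern-corrected value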
aDG glyco act: increases alpha dystroglycan glycosylation; Pro5-aDG cells, alpha-DG glycosylation AlphaScreen (IIH6); 0% Pro5, 100% B10-LARGE cell signal; activation, % at 10 µM; 0.22% of 360,000 active;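 active = activation of at least 8% versus controls, or a plate z-score of at least 8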;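 also: Pro5 are CHO cells carrying HIG-tagged alpha-DG that lacks glycosylation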
PfG6PD inh: PfG6PD (Plasmodium falciparum) enzyme inhibition; inhibition, % at 20 µM; 0.78% of 350,000 active; PfGluPho enzyme, NADPH resazurin-diaphorase fluorescence;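 active = inhibition reaching at least a set limit at 20 µM in the primary screen, cut at about 59% in these data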
B2AR ag: human beta-2 adrenergic receptor agonism by FAP | P07550 | Am2.2-beta2AR cells, FAP receptor internalization, flow cytometry | response, % (concentration not given with the values) | 0.43% of 340,000 active;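 active = response above a set limit, near 3 SD of response in nonfluorescent compounds, cut at about 42% in these data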
HKDC1 inhibitor: blocks human hexokinase HKDC1 activity. Q2TB90. recombinant HKDC1, G6PDH/diaphorase resazurin coupled fluorescence. inhibition, % at 20 µM. 0.16% of 340,000 active. AID 493160;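 active = inhibition above about 35% when tested at 20 µM, limit read from the data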
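Assay system – recombinant HKDC1 (HK5) hexokinase enzyme, produced in-house · Input – HKDC1 at 5 µg/mL · Reagent – glucose plus 1 mM ATP as hexokinase substrates · Timing – 90 min reaction incubation at room temperature, dark · Measured by – G6PDH/diaphorase-coupled fluorescence, 1 mM NADP, 100 µM resazurin, 525/613 nm · Benchmarks – DMSO-enzyme wells negative, buffer-substituted wells positive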
B2AR ag CP1: agonists of human beta-2 adrenergic receptor | AID 540358 | shares compounds with B2AR ag | 25% of 1,100 active | Am2.2-beta2AR cells, FAP surface receptor, flow cytometry; active compounds read low | percent response (surface receptor), % at 10 µM;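 active = surface receptor percent response at or below 58%, roughly 3 SD from nonfluorescent compounds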
B2AR FAP counter: counter-screen for beta-2AR agonists: fluorescence in Am2.2 cells | FAP fluorogen flow cytometry, fluorescence counterscreen; active compounds read low | calls only at 10 µM | 1,100 tested, under 10 active | shares compounds with B2AR ag;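 active = percent response below a set limit in fluorescence channel 1 and below 50% in channel 8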
Hits are given with their value; 0 = inactive; - = no result shown.

SMILES	UCH37 DUB inh	H9c2 protect	aDG glyco act	PfG6PD inh	B2AR ag	HKDC1 inhibitor	B2AR ag CP1	B2AR FAP counter
CC(C)(C)c1ccc(C(=O)NCCCN2CCN(CCCNC(=O)c3ccc(C(C)(C)C)cc3)CC2)cc1	0	0	0	0	49	0	0	0
O=C(Nc1ccc2oc(-c3ccc4ccccc4c3)nc2c1)c1ccc2c(c1)OCCO2	0	0	0	0	43	0	20	0
C=CCn1c(SCc2ccc(F)cc2)nnc1-c1sc2nc(C)cc(C)c2c1N	0	0	0	0	109	0	28	0
CN(C)S(=O)(=O)c1ccc2c(c1)C(CC(=O)O)OC2=O (stereo not drawn)	0	0	0	0	49	0	0	0
O=C(c1ccc(-c2nnc(Nc3ccccc3)c3ccccc23)cc1)N1C[C@H]2C[C@H](C1)c1cccc(=O)n1C2	0	0	0	0	0	0	0	0
CCOc1cc(C=NNC(=O)c2cc(C)n(-c3ccc(F)cc3)c2C)ccc1O	0	-	-	-	-	-	-	-
COc1ccccc1/C=C/C=NNC(=O)CCn1cnc2ccccc21	0	-	-	-	-	-	-	-
Cc1ccc(C(=O)OCC(=O)NC2CCCCC2)o1	-	0	0	0	0	0	-	-
Cc1ccc(C=NNC(=O)Cc2cccs2)o1	0	-	-	-	-	-	-	-
CC(=NNC(=O)CCC1C(=O)NN=C1C)c1ccc([N+](=O)[O-])cc1 (stereo not drawn)	0	-	-	-	-	-	-	-
COc1ccccc1C(=O)Nc1ccc2c(c1)nc(CN1CCN(C(C)=O)CC1)n2C	0	0	0	0	53	0	0	0
N#C/C(=C\c1ccc(N2CCOCC2)o1)c1ccccc1	0	0	0	0	0	0	-	-
Cc1cccc(C)c1NC(=O)CN1CCN(CCCC(c2ccc(F)cc2)c2ccc(F)cc2)CC1	0	0	0	0	0	0	0	0
Cc1ccc(-c2nc3ncccc3o2)cc1NC(=O)c1sc2ccccc2c1Cl	0	0	0	0	45	0	0	0
NC(=O)CC(NC(=O)c1ccccc1)c1ccc(NCCCN2CCCC2=O)c([N+](=O)[O-])c1 (stereo not drawn)	0	0	0	0	90	0	36	0
CCOc1ccccc1C(=O)NCC(=O)OCc1csc(CC(=O)Nc2ccc(C)cc2)n1	0	0	0	0	85	0	12	0
COc1cc(C=NNC(=S)NCC2CCCO2)cc(OC)c1OC (stereo not drawn)	0	-	-	-	-	-	-	-
CC(C)(C)c1ccc(OCC(=O)Nc2ccc(-c3nc4cccnc4o3)cc2)cc1	0	0	0	0	110	0	40	0
CC(C)c1nc2oc3c(N(C)CCO)ncnc3c2c2c1CCC2	0	0	0	0	0	0	0	0
C=CCOc1ccc(C(CC)=NO)cc1OC	0	-	-	-	-	-	-	-
COc1ccc(C(=O)c2c(C)c3ccccc3n2CC(O)CNC(C)C)cc1 (stereo not drawn)	0	0	0	0	44	0	0	0
CC(C)(C)C=NNC(=O)C1CC1	0	-	-	-	-	-	-	-
CCOC(=O)CSc1nc2ccc(NC(=O)CSc3nnnn3Cc3ccccc3)cc2s1	0	0	0	0	54	0	0	0
CCc1ccc(OCCOCC(O)CNC(C)CC)cc1 (stereo not drawn)	0	0	0	0	74	0	0	0
Cc1cc(C(=O)c2ccccc2)c(NC(=O)CN2CCOCC2)s1	0	0	0	0	0	0	-	-
CC(C)=CCCC1=CCC(C(C)=NNC(N)=O)CC1 (stereo not drawn)	0	-	-	-	-	-	-	-
Cc1ccc(S(=O)(=O)N(C)CC(=O)N2CCN(c3ccccn3)CC2)cc1	0	0	0	0	99	0	16	0
